ChEMBL document CHEMBL1649352, “Catechin derivatives from Parapiptadenia rigida with in vitro wound-healing properties” (J Nat Prod, 2010)
Activity calls are given as the source filed them. No cut-off for these calls is given here.

Assays:
[1] = target: Mitogen-activated protein kinase 14 (Homo sapiens, UniProt Q16539); test: Inhibition of p38alpha after 1 hr by ELISA
NIH3T3 [2] = test: Antimigratory activity against Swiss albino mouse 3T3 cells assessed as increase of cell numbers at 2 ng/ml after 12 hrs by scratch-wound assay; assay type: functional
How it was run: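 Swiss 3T3 albino mouse fibroblasts were grown in DMEM with 10% fetal calf serum and penicillin/streptomycin at 37 °C and 5% CO2, and a scratch wound was made in the monolayer. PDGF (2 ng/mL) was incubated for 12 h. Read-out was the % of cells that migrated into and proliferated in the wounded area, relative to a cells-plus-DMSO control. At least triplicate; mean ± SEM.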

NIH3T3 [3] = test: Antimigratory activity against Swiss albino mouse 3T3 cells assessed as increase of cell numbers at 1 to 20 uM after 12 hrs by scratch-wound assay; assay type: functional, cell-based
How it was run: (§1)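 Swiss 3T3 albino mouse fibroblasts, cultured in DMEM with 10% FCS and penicillin/streptomycin at 37 °C, 5% CO2. A scratch wound was made in the confluent monolayer. Compounds were tested at 1, 10 and 20 µM. PDGF 2 ng/mL served as positive control and a DMSO-only well as reference. The % increase in cells migrating and proliferating into the wounded area was read after 12 h. At least triplicate runs, mean ± SEM.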

Jurkat [4] = test: Inhibition of TNFalpha-induced NF-kappaB activation in human Jurkat cells at 10 to 55 uM after 24 hrs by electrophoretic mobility shift assay; assay type: cell-based
How it was run: (§2)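 Jurkat T cells (3 × 10⁵ cells/mL) in RPMI 1640 with 10% FCS were preincubated 24 h with compound at 10, 20, 30 or 55 µM. They were then stimulated 1 h with rh-TNF-α 2.5 ng/mL. Nuclear extracts were probed with a [γ-³³P]-labelled NF-κB consensus oligonucleotide. Specificity was checked with a 100-fold molar excess of unlabelled oligo. Bands were quantified densitometrically by phosphorimager.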

NIH3T3 [5] = test: Antimigratory activity against Swiss albino mouse 3T3 cells assessed as increase of cell numbers at 1 uM after 12 hrs by scratch-wound assay; assay type: functional, cell-based; how it was run: as §1
NIH3T3 [6] = test: Antimigratory activity against Swiss albino mouse 3T3 cells assessed as increase of cell numbers at 10 uM after 12 hrs by scratch-wound assay; assay type: functional, cell-based; how it was run: as §1
Jurkat [7] = test: Cytotoxicity against human Jurkat cells at 55 uM after 22 hrs by MTT assay; assay type: cell-based
Jurkat [8] = test: Inhibition of TNF-alpha-induced NFkappaB activation in human Jurkat cells at 10 to 20 uM after 24 hrs by electrophoretic mobility shift assay; assay type: cell-based; how it was run: as §2
Jurkat [9] = test: Inhibition of TNF-alpha-induced NFkappaB activation in human Jurkat cells at 30 to 55 uM after 24 hrs by electrophoretic mobility shift assay; assay type: cell-based; how it was run: as §2

Chain of Mitogen-activated protein kinase 14 (Q16539 whole entry): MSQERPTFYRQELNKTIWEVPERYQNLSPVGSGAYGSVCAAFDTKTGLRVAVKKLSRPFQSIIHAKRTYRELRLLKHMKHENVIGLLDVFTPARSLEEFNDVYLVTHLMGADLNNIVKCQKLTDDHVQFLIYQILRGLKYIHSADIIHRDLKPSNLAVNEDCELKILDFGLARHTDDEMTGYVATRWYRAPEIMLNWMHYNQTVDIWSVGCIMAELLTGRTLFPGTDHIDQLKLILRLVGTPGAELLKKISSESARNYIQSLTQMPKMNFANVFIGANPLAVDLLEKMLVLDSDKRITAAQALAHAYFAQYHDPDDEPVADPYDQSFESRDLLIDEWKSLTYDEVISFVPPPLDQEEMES

SMILES | IC50 [1] [µM] | Activity (NIH3T3 [3]) | Activity (Jurkat [4]) | also measured
O=C(O[C@@H]1Cc2c(O)cc(O)cc2O[C@@H]1c1cc(O)c(O)c(O)c1)c1cc(O)c(O)c(O)c1 [EPIGALOCATECHIN GALLATE] | 2.21 | Active | Active | Activity (NIH3T3 [2]): 59.5%
COc1ccc([C@H]2Oc3cc(O)cc(O)c3C[C@H]2OC(=O)c2cc(O)c(O)c(O)c2)cc1O | – | – | – | Activity (NIH3T3 [5]): Active; Activity (NIH3T3 [6]): inactive
O=C(O[C@@H]1Cc2c(O)cc(O)cc2O[C@@H]1c1ccc(O)c(O)c1)c1cc(O)c(O)c(O)c1 [EPICATECHIN GALLATE] | 1.47 | – | – | Activity (NIH3T3 [5]): Active; Activity (NIH3T3 [6]): inactive
COc1c(O)cc([C@H]2Oc3cc(O)cc(O)c3C[C@@H]2O)cc1O | – | Active | Active | –
COc1cc(/C=C/C(=O)O[C@@H]2Cc3c(O)cc(O)cc3O[C@@H]2c2cc(O)c(O)c(O)c2)ccc1O | – | – | Active | –
COc1c(O)cc([C@H]2Oc3cc(O)cc(O)c3C[C@H]2OC(=O)c2cc(O)c(O)c(O)c2)cc1O | – | Active | Active | –
COc1c(O)cc([C@H]2Oc3cc(O)cc(O)c3C[C@H]2O)cc1O | 39.2 | – | Active | –
COc1cc([C@H]2CC(=O)Oc3cc(O)c4c(c32)O[C@H](c2cc(O)c(OC)c(O)c2)[C@@H](O)C4)ccc1O | 50.8 | Active | – | Activity (Jurkat [7]): 11%; Activity (Jurkat [8]): Active; Activity (Jurkat [9]): inactive
